{"source": "ChEMBL document CHEMBL5030567", "about": "“Macrocyclic Inhibitors of HGF-Activating Serine Proteases Overcome Resistance to Receptor Tyrosine Kinase Inhibitors and Block Lung Cancer Progression” (J Med Chem, 2021)", "key": {"[1]": {"system": "NCI-H596", "assay": "Antitumor activity against human NCI-H596 cells xenografted in hHGF knock in NSG mouse assessed as tumor growth inhibition at 20 mg/kg, ip administered daily for 14 to 16 days", "format": "functional, organism-based", "details": "time 14-16 day"}, "[2]": {"assay": "Toxicity in NSG mouse assessed as body weight loss at 10 to 50 mg/kg, ip administered for 7 days", "format": "organism-based", "details": "in vivo, dose 10-50 mg/kg, time 7 day"}, "[3]": {"assay": "Acute toxicity in NSG mouse at 10 to 50 mg/kg, ip administered for 7 days", "format": "organism-based", "details": "in vivo, dose 10-50 mg/kg, time 7 day"}, "[4]": {"assay": "Toxicity in hHGF knock in NSG mouse xenografted with human NCI-H596 cells at 20 mg/kg, ip administered daily for 14 to 16 days", "format": "organism-based", "details": "in vivo, time 14-16 day"}, "[5]": {"assay": "Toxicity in NSG mouse at 20 mg/kg, ip administered daily for 7 days", "format": "organism-based", "details": "in vivo, time 7 day"}, "[6]": {"system": "EBC-1", "assay": "Cytotoxicity against human EBC-1 cells assessed as reduction in cell viability preincubated with compound and pro-HGF for 24 hrs followed by JNJ-38877605 addition and measured after 48 hrs by CellTiter-Glo assay", "format": "functional, cell-based", "details": "time 72.0 hrs", "method_in_brief": "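EBC-1 cells pre-incubated 24 h with pro-HGF (100 ng/ml) with or without compound (1 µM), then given MET kinase inhibitor JNJ-38877605 (25 nM). Viability read by CellTiter-Glo after 48 h. Means±S.E.M., n=3; one-way ANOVA with Dunnett's test.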"}, "[7]": {"target": "T1, Suppressor of tumorigenicity 14 protein (Homo sapiens, UniProt Q9Y5Y6)", "T1 sequence (Q9Y5Y6 whole entry)": "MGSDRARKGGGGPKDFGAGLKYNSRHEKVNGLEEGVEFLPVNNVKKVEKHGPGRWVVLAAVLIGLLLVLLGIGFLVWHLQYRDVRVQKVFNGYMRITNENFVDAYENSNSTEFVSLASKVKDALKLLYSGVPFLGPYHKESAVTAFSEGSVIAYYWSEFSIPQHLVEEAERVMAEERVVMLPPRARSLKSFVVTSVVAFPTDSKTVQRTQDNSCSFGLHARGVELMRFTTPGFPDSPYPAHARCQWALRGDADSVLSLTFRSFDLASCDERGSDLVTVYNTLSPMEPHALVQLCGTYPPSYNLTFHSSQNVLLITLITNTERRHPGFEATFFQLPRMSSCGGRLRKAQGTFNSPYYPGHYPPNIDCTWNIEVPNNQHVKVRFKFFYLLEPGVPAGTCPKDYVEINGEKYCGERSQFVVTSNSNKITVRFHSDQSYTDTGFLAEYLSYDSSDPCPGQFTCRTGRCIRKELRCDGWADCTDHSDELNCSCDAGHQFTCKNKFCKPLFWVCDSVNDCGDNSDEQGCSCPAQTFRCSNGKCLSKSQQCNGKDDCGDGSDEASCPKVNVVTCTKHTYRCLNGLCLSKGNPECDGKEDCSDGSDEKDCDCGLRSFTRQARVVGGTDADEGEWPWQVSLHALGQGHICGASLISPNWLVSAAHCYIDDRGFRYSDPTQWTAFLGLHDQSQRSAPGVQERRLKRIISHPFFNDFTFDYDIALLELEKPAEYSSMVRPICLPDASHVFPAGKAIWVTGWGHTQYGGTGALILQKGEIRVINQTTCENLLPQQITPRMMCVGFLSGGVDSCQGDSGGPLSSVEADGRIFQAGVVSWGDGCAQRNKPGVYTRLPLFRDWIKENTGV", "assay": "Inhibition of recombinant human N-terminal met-His6-tagged matriptase catalytic domain (Gly596 to Val855 residues) expressed in Escherichia coli using Boc-QAR-AMC as substrate preincubated for 30 mins followed by substrate addition by fluorescence based assay", "method_in_brief": "(§1)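 Inhibitor in 11-point serial dilution (0-20 µM final, 2% DMSO) pre-incubated 30 min at room temperature with enzyme in TNC buffer (25 mM Tris, 150 mM NaCl, 5 mM CaCl2, 0.01% Triton X-100, pH 8). […] Hepsin activated beforehand 24 h at 37°C. Fluorescence ex 380/em 460 nm kinetic; four-parameter fit of velocities; mean of three experiments.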"}, "[8]": {"target": "T2, Serine protease hepsin (Homo sapiens, UniProt P05981)", "T2 sequence (P05981 1-162 limits assumed)": "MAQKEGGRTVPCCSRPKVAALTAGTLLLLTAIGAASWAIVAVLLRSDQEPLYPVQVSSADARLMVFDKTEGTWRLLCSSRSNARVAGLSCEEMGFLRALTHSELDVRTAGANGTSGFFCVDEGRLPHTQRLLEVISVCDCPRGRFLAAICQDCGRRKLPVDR", "T2 sequence (P05981 163-417 limits assumed)": "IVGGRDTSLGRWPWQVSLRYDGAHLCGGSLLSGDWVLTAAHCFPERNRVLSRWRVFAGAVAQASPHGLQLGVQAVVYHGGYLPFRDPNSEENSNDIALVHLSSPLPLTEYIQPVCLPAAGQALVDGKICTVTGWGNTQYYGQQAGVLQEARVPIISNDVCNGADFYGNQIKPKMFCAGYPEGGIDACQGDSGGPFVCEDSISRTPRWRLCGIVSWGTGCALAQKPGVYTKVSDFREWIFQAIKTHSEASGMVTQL", "assay": "Inhibition of recombinant human C-terminal 10-His tagged hepsin (Arg45 to Leu417) expressed in mouse myeloma cells using Boc-QAR-AMC as substrate preincubated for 30 mins followed by substrate addition by fluorescence based assay", "format": "single protein", "method_in_brief": "as §1"}, "[9]": {"assay": "Stability in mouse plasma assessed as half life", "format": "ADME, cell-free"}, "[10]": {"assay": "Stability in human plasma assessed as half life", "format": "ADME, cell-free"}, "[11]": {"assay": "Plasma protein binding in mouse assessed as unbound fraction", "format": "ADME, cell-free"}, "[12]": {"assay": "Half life in mouse plasma at 20 mg/kg, ip", "format": "ADME, organism-based", "details": "in vivo, 20 mg/kg"}, "[13]": {"assay": "Solubility of compound at pH 7.4", "format": "physicochemical", "details": "buffer"}, "[14]": {"assay": "Stability in human liver microsomes assessed as half life", "format": "ADME, Microsome"}, "[15]": {"assay": "Stability in mouse liver microsomes assessed as half life", "format": "ADME, Microsome"}, "[16]": {"target": "T3, Suppressor of tumorigenicity 14 protein (Homo sapiens) (UniProt Q9Y5Y6)", "T3 sequence (whole entry)": "T1 sequence (Q9Y5Y6 whole entry)", "assay": "Inhibition of recombinant human N-terminal met-His6-tagged matriptase catalytic domain (Gly596 to Val855 residues) expressed in Escherichia coli mediated pro-HGF activation preincubated for 30 mins followed by pro-HGF addition and measured after 1 hr by immunoblotting analysis", "method_in_brief": "(§2)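 Recombinant pro-HGF (10 ng) incubated one hour with matriptase (1 nM), hepsin (10 nM) or HGFA (5 nM), with or without inhibitor. Processing detected by immunoblot with a polyclonal antibody recognizing pro-HGF and the HGF alpha and beta chains; active HGF served as positive control.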"}, "[17]": {"target": "T2, Serine protease hepsin", "assay": "Inhibition of recombinant human C-terminal 10-His tagged hepsin (Arg45 to Leu417) expressed in mouse myeloma cells mediated pro-HGF activation preincubated for 30 mins followed by pro-HGF addition and measured after 1 hr by immunoblotting analysis", "method_in_brief": "as §2"}, "[18]": {"target": "T4, Hepatocyte growth factor activator serine protease (Homo sapiens) (UniProt Q04756)", "T4 sequence (whole entry)": "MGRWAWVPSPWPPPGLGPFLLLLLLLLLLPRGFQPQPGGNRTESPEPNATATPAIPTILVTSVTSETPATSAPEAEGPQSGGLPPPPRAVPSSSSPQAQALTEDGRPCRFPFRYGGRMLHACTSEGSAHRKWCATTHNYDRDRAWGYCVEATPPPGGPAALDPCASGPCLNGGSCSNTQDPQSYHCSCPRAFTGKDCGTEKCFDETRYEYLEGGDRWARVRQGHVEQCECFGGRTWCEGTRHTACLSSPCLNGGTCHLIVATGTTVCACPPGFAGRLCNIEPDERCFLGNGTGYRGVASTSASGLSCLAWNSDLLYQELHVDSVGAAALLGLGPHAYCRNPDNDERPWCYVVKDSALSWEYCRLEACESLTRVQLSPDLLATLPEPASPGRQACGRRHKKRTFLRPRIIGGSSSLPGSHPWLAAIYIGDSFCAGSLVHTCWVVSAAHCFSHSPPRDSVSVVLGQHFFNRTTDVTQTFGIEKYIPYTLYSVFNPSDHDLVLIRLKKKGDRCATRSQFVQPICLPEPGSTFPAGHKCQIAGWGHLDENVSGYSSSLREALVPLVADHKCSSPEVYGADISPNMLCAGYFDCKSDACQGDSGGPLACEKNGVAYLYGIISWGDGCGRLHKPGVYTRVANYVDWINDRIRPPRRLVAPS", "assay": "Inhibition of recombinant human HGFA serine protease domain mediated pro-HGF activation preincubated for 30 mins followed by pro-HGF addition and measured after 1 hr by immunoblotting analysis", "method_in_brief": "as §2"}, "[19]": {"system": "HCC827", "assay": "Inhibition of pro-HGF stimulated wound healing in human HCC827 cells preincubated for 30 mins followed by pro-HGF stimulation and measured after 24 hrs by crystal violet staining based assay", "format": "functional, cell-based", "method_in_brief": "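HCC827 monolayers grown to confluence, serum-starved overnight, then scratched. Cells were pre-incubated 30 min with inhibitor (10 µM) and stimulated with HGF or pro-HGF for 24 h. Wells stained with crystal violet to score closure. n=3; one-way ANOVA versus pro-HGF alone.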"}, "[20]": {"system": "HCC827", "assay": "Cytotoxicity against human HCC827 cells assessed as reduction in cell viability at 0.1 to 1 uM after 72 hrs by crystal violet staining based assay", "details": "dose 0.1-1 µM"}, "[21]": {"system": "HCC827", "assay": "Cytotoxicity against human HCC827 cells assessed as reduction in cell viability at 0.1 to 1 uM after 72 hrs in presence of pro-HGF by crystal violet staining based assay", "details": "dose 0.1-1 µM"}}, "note": "Activity calls are given as the source filed them. No cut-off for these calls is given here.", "data": [{"smiles": "CC(=O)N[C@H]1CC(=O)NCCCC[C@@H](C(=O)N[C@@H](CCCNC(=N)N)C(=O)c2nc3ccccc3s2)NC(=O)[C@H](CC(C)C)NC1=O", "values": [{"measurement": "Activity", "setting": "[1]", "result": "Active"}, {"measurement": "Activity", "setting": "[2]", "result": "Non-Toxic"}, {"measurement": "Activity", "setting": "[3]", "result": "Non-Toxic"}, {"measurement": "Activity", "setting": "[4]", "result": "Non-Toxic"}, {"measurement": "Activity", "setting": "[5]", "result": "Non-Toxic"}, {"measurement": "Activity", "setting": "[6]", "result": "Active"}, {"measurement": "IC50", "setting": "[7]", "result": 2.2, "unit": "nM"}, {"measurement": "IC50", "setting": "[8]", "result": 11, "unit": "nM"}, {"measurement": "t1/2", "setting": "[9]", "result": 3.7, "unit": "h"}, {"measurement": "t1/2", "setting": "[10]", "result": "> 4.82", "unit": "h"}, {"measurement": "fraction unbound", "setting": "[11]", "result": 0.286}, {"measurement": "t1/2", "setting": "[12]", "result": 8.7, "unit": "h"}, {"measurement": "solubility", "setting": "[13]", "result": 11, "unit": "µM"}, {"measurement": "t1/2", "setting": "[14]", "result": "> 2.42", "unit": "h"}, {"measurement": "t1/2", "setting": "[15]", "result": "> 2.42", "unit": "h"}, {"measurement": "inhibition", "setting": "[16]", "result": "Active"}, {"measurement": "inhibition", "setting": "[17]", "result": "Active"}, {"measurement": "inhibition", "setting": "[18]", "result": "inactive"}, {"measurement": "inhibition", "setting": "[19]", "result": "Active"}, {"measurement": "Activity", "setting": "[20]", "result": "inactive"}, {"measurement": "Activity", "setting": "[21]", "result": "Active"}]}]}
